Source: ChEMBL document CHEMBL4808210, “Mapping Chromone-3-Phenylcarboxamide Pharmacophore: Quid Est Veritas?” (J Med Chem, 2021)
pIC50: −log10 of the molar value.

Columns and labels:
[1] = target: T1, Amine oxidase [flavin-containing] B (Homo sapiens, UniProt P27338); assay: (§1) Inhibition of recombinant human MAO-B expressed in baculovirus infected BTI-TN- 5B1-4 insect cells using kynuramine as substrate preincubated for 10 mins in presence of substrate followed by enzyme addition and measured every minute for 30 mins by spectrophotometry analysis; assay type: cell-based
T1 sequence (P27338 whole entry): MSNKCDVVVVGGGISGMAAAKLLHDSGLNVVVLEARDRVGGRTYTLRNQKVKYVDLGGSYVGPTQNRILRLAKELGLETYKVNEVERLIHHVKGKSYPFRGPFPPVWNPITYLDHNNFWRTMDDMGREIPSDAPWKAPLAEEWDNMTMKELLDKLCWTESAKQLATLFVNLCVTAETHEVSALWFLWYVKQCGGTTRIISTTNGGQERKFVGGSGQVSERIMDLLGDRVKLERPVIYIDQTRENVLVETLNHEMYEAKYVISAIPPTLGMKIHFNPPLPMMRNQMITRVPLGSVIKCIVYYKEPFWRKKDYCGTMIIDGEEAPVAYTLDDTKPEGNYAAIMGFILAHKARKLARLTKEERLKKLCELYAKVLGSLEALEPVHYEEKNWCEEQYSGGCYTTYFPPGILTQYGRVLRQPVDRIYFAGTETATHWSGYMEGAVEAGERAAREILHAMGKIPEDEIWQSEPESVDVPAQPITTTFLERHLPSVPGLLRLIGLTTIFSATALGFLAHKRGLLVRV

MAO-A = target: T2, MAO-A (Homo sapiens, UniProt P21397); assay: as §1, with “MAO-A” for “MAO-B”, “cells at 10 uM” for “cells”, “analysis relative to control” for “analysis”; conditions: probe kynuramine, time 40 min
T2 sequence (P21397 whole entry): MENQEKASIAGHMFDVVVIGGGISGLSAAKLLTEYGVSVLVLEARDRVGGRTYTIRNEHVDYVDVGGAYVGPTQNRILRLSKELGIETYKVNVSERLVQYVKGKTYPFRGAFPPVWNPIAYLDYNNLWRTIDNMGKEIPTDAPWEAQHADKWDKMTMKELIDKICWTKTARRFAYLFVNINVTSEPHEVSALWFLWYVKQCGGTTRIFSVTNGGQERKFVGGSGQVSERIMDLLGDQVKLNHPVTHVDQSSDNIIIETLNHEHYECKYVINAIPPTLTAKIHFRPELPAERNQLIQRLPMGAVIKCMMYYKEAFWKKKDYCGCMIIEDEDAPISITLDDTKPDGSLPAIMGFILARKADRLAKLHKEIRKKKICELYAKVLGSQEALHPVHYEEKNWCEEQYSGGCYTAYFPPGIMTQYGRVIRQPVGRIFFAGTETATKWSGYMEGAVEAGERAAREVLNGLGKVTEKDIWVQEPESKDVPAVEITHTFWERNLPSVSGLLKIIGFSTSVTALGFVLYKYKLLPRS
Method in brief: (§2)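 Recombinant hMAO-A and hMAO-B were assayed with kynuramine as substrate. Percent inhibition was taken at 10 μM, the highest concentration tested. Where the hMAO-A IC₅₀ was not reached, it was taken as 10 μM.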

Homo sapiens = organism: Homo sapiens; assay: Selectivity index, ratio of IC50 for recombinant human MAO-A expressed in baculovirus infected BTI-TN- 5B1-4 insect cells to IC50 for recombinant human MAO-B expressed in baculovirus infected BTI-TN- 5B1-4 insect cells using kynuramine as substrate preincubated for 10 mins in presence of substrate followed by enzyme addition and measured every minute for 30 mins by spectrophotometry analysis; method in brief: as §2
[2] = target: T1, Amine oxidase [flavin-containing] B; assay: Time dependent inhibition of recombinant human MAO-B expressed in baculovirus infected BTI-TN- 5B1-4 insect cells assessed as increase in enzyme activity at IC80 measured after 120 mins; conditions: bti-tn-5b1-4, 2 h
[3] = target: T1, Amine oxidase [flavin-containing] B; assay: Mixed-type inhibition of recombinant human MAO-B expressed in baculovirus infected BTI-TN- 5B1-4 insect cells at 1 to 5 nM using varying levels of kynuramine as substrate by Lineweaver-Burk plot analysis; conditions: dose 1-5 nM
Method in brief: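 Initial rates of hMAO-B activity were measured at six kynuramine concentrations (10−100 μM), without inhibitor and at three inhibitor concentrations. Kinetic parameters were read from a double-reciprocal Lineweaver−Burk plot. An Ackermann−Potter plot of total enzyme concentration was also constructed.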

SH-SY5Y [4] = assay: Cytotoxicity against human SH-SY5Y cells assessed as effect on NR uptake at 1 to 10 uM measured after 24 hrs by neutral red uptake assay; assay type: cell-based; conditions: dose 1-10 µM
Method in brief: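 Differentiated SH-SY5Y cells were exposed to compounds at 1 and 10 μM for 24 h. Lysosomal activity was read as neutral red dye uptake and compared with untreated cells. Mean ± SEM of at least three independent experiments run in triplicate.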

Caco-2 = assay: Cytotoxicity against human Caco-2 cells assessed as effect on cell viability at 1 to 10 uM measured after 24 hrs by MTT assay; assay type: cell-based; conditions: caco-2, 24 h, dose 1-10 µM
Method in brief: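 Caco-2 cells, and SH-SY5Y cells first differentiated toward a dopaminergic-like phenotype, were treated for 24 h with compounds at 1 and 10 μM. Metabolic activity was read as MTT reduction to formazan, relative to untreated cells. Mean ± SEM of at least three independent experiments, each in triplicate.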

HUVEC [5] = assay: Cytotoxicity against HUVEC cells at 10 uM incubated for 24 to 48 hrs by Celltiter-Glo assay relative to control; assay type: cell-based; conditions: human, time 24-48 hrs
Method in brief: (§3)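 Cells (HEK-293, HUVEC, MCF-7) exposed to test compounds at 10 μM for 24 h; cytotoxicity read in triplicate with a luminescence kit measuring intracellular ATP levels.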

HEK293 [6] = assay: Cytotoxicity against HEK293 cells at 10 uM incubated for 24 to 48 hrs by Celltiter-Glo assay relative to control; assay type: cell-based; conditions: human, hek293, 10 µM, time 24-48 hrs; method in brief: as §3
MCF7 [7] = assay: Cytotoxicity against human MCF7 cells at 10 uM incubated for 24 to 48 hrs by Celltiter-Glo assay relative to control; assay type: cell-based; conditions: mcf7, 10 µM, time 24-48 hrs; method in brief: as §3
HUVEC [8] = assay: Cytotoxicity against HUVEC cells incubated for 24 to 48 hrs by Celltiter-Glo assay; assay type: cell-based, Homo sapiens; conditions: huvec
HEK293 [9] = assay: Cytotoxicity against HEK293 cells incubated for 24 to 48 hrs by Celltiter-Glo assay; assay type: cell-based, Homo sapiens
MCF7 [10] = assay: Cytotoxicity against human MCF7 cells incubated for 24 to 48 hrs by Celltiter-Glo assay; assay type: cell-based
hERG = hERG (Homo sapiens, UniProt Q12809); assay: Inhibition of human ERG at 10 uM incubated for 2 hrs by fluorescence polarization assay relative to control
hERG, sequence (Q12809 whole entry): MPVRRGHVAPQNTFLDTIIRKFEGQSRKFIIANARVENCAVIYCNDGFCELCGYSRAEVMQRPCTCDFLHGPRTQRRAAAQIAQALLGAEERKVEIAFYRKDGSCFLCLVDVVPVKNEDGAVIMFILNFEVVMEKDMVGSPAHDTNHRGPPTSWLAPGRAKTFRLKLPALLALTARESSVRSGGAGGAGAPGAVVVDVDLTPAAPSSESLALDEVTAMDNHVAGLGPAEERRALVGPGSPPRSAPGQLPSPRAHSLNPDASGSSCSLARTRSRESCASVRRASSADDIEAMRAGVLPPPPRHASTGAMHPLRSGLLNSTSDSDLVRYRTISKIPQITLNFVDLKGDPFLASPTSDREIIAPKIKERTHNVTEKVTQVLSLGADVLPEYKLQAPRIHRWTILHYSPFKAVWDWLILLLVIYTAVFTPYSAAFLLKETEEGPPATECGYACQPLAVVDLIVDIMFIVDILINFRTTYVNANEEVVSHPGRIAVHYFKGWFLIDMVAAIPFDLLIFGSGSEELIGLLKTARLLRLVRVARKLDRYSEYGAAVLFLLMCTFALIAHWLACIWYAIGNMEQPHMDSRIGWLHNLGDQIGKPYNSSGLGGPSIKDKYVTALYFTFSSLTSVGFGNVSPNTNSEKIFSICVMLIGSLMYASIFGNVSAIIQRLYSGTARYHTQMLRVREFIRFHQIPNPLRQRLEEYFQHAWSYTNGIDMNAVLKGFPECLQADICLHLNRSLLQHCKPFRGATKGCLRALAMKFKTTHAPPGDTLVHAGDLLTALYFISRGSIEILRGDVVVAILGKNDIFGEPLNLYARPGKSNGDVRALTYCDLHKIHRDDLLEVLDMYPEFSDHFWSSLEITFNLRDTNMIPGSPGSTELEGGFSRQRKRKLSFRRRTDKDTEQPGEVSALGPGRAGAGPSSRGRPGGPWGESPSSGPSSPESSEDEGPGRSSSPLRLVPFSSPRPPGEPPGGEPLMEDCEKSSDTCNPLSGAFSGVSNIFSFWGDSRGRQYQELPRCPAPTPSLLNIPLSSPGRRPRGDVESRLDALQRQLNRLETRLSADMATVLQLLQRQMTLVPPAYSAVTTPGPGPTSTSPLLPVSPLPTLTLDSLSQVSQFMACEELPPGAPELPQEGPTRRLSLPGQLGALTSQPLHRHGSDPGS
Method in brief: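 hERG binding was measured by fluorescence polarization, using a homogenized membrane preparation containing hERG plus a fluorescent tracer. A drop in FP signal from tracer displacement was read as inhibition. Compounds were tested at 10 μM.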

[11] = target: ATP-dependent translocase ABCB1 (Homo sapiens, UniProt P08183); assay: Modulation of P-gp-mediated Rhodamine-123 efflux in human Caco-2 cells assessed as Rhodamine-123 accumulation at 10 uM pretreated for 30 mins in presence or absence of Zos followed by Rho-123 addition and measured after 90 mins by fluorescence spectroscopy; assay type: cell-based; conditions: caco-2, 2 h, time 120 min
ATP-dependent translocase ABCB1, sequence (P08183 whole entry): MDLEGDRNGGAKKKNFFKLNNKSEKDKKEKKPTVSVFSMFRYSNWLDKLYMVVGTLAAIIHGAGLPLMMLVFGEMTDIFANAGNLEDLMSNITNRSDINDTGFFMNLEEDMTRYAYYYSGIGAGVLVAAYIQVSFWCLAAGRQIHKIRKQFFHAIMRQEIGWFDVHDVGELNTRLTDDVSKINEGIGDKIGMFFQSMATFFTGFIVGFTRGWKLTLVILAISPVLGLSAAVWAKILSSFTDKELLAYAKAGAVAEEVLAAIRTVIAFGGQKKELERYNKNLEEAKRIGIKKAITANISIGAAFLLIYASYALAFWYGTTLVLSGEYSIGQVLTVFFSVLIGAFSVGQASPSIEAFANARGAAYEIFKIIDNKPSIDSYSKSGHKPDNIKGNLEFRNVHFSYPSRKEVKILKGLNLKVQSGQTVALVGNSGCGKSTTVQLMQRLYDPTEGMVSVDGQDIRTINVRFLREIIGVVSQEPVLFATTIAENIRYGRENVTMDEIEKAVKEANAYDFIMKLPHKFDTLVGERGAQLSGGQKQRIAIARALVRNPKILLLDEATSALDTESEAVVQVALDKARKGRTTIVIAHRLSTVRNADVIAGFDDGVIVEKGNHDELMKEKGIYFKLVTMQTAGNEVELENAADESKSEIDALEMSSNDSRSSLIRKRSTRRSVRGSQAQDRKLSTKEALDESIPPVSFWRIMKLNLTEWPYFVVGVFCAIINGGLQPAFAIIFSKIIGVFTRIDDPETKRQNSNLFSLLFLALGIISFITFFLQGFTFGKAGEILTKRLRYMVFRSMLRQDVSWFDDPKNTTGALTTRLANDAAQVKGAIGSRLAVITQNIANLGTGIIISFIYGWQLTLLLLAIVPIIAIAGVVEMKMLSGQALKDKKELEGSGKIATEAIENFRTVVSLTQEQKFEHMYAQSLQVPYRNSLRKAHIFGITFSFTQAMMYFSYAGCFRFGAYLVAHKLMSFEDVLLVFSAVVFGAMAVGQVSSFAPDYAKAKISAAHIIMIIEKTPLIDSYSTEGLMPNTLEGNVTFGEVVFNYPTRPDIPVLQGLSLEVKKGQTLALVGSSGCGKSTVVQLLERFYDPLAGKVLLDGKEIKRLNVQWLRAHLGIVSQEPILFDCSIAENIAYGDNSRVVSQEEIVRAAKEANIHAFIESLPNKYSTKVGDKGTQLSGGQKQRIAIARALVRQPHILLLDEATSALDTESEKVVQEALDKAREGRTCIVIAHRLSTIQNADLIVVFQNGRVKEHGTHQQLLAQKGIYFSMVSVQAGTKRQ
Method in brief: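 Caco-2 cells were exposed to compounds at 10 μM during incubation with the P-gp substrate rhodamine 123 (5 μM). Zosuquidar served as the specific P-gp inhibitor. Cellular rhodamine 123 was read by fluorescence spectroscopy. Mean ± SEM of at least three independent experiments in triplicate.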

SH-SY5Y [12] = assay: Protection against iron(III)-induced damage in human SH-SY5Y cells assessed as increase in lysosomal activity at 10 uM pretreated for 30 mins followed by iron(III) treatment after 24 hrs by NR uptake assay relative to control; assay type: functional; conditions: time 24.5 hrs
Method in brief: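 Differentiated SH-SY5Y cells were pretreated with compounds at 1 or 10 μM for 30 min, then exposed to iron(III) at 1000 or 1500 μM for 24 h. Viability was read by neutral red uptake. Mean ± SD of three independent experiments, two-way ANOVA.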

With `O=C(Nc1cccc(Cl)c1)c1csc2ccccc2c1=O` the pIC50 [1] was 8.82, the inhibition at 0.5 h, 10 µM (MAO-A) was 0.7% and the Ratio IC50 (Homo sapiens) was > 6570. The TDI [2] was “Active”, the “inhibition (INH)” value [3] was “Active” and the Activity (SH-SY5Y [4]) was “Non-Toxic”. For the same molecule, the Activity (Caco-2) was “Non-Toxic”, the Activity (HUVEC [5]) was < 10% and the Activity (HEK293 [6]) was < 10%. For the same molecule, the Activity (MCF7 [7]) was < 10%, the IC50 (HUVEC [8]) was “Not Active” and the IC50 (HEK293 [9]) was “Not Active”. For the same molecule, the IC50 (MCF7 [10]) was “Not Active”, the inhibition at 2 h, 10 µM (hERG) was < 10% and the Activity [11] was “Not Active”. For the same molecule, the Activity (SH-SY5Y [12]) was 63%.
